# Results as given in ChEMBL document CHEMBL4330098, “Identification of peptidomimetics as novel chemical probes modulating fibroblast growth factor 14 (FGF14) and voltage-gated sodium channel 1.6 (Nav1.6) protein-protein interactions” (Bioorg Med Chem Lett, 2019).
# Active and inactive are the calls of the source. The calls are words filed in the database; no cut-off is given here. Residues, ends and D or L forms follow the SMILES beside them. *: point of attachment. Fmoc = O=C(OCC1c2ccccc2-c2ccccc21)*; Cbz = O=C(OCc1ccccc1)*; Boc = CC(C)(C)OC(=O)*; Bz = O=C(c1ccccc1)*
# Key:
# Type in all cases: cell-based
# [1] = biological target: Luciferin 4-monooxygenase (Photinus pyralis) (UniProt P08659); assay: Effect on firefly luciferase activity expressed in HEK293 cells at 50 uM by luminescence assay
# Sequence of Luciferin 4-monooxygenase (Photinus pyralis) (P08659 whole entry): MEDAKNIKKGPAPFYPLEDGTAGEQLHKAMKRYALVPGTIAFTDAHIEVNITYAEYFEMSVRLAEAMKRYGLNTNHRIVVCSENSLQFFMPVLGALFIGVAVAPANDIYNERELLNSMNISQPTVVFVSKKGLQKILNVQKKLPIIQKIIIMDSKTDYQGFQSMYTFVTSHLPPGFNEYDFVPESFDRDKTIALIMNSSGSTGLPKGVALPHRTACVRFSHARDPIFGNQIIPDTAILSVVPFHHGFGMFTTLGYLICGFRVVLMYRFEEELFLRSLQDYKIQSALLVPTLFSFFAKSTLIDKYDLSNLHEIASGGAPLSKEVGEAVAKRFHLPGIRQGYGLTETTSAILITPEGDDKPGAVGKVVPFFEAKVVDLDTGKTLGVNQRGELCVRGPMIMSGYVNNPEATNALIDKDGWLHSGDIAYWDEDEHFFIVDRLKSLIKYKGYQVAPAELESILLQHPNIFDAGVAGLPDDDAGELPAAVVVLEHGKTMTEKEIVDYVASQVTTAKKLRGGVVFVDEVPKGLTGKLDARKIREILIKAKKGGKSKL
# Procedure, shortened: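 HEK293 cells transiently transfected with full-length Photinus (firefly) luciferase. Compounds dissolved in DMSO and diluted in medium to 50 μM final in 0.5% DMSO. Luminescence expressed as % of maximal, relative to 0.5% DMSO vehicle.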
# [2] = biological target: T1, Fibroblast growth factor 14/SCN8A (Homo sapiens) (UniProt Q9UQD0+Q92915); assay: Inhibition of Cluc-FGF14 (unknown origin)/CD4-Nav1.6-Nluc (unknown origin) protein-protein interaction using FGF14/NAV1.6 using HEK293 cells expressing FGF14/Nav1.6 by split luciferase complementation assay
# T1 sequence (Q92915 whole entry, looked up): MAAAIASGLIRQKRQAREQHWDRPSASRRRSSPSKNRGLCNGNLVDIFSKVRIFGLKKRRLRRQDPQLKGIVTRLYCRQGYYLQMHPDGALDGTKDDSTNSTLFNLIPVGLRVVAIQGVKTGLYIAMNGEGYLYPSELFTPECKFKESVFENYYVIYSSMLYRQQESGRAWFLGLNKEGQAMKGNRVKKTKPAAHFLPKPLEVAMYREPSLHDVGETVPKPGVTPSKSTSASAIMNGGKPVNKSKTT
# T1 sequence (Q9UQD0 whole entry, looked up): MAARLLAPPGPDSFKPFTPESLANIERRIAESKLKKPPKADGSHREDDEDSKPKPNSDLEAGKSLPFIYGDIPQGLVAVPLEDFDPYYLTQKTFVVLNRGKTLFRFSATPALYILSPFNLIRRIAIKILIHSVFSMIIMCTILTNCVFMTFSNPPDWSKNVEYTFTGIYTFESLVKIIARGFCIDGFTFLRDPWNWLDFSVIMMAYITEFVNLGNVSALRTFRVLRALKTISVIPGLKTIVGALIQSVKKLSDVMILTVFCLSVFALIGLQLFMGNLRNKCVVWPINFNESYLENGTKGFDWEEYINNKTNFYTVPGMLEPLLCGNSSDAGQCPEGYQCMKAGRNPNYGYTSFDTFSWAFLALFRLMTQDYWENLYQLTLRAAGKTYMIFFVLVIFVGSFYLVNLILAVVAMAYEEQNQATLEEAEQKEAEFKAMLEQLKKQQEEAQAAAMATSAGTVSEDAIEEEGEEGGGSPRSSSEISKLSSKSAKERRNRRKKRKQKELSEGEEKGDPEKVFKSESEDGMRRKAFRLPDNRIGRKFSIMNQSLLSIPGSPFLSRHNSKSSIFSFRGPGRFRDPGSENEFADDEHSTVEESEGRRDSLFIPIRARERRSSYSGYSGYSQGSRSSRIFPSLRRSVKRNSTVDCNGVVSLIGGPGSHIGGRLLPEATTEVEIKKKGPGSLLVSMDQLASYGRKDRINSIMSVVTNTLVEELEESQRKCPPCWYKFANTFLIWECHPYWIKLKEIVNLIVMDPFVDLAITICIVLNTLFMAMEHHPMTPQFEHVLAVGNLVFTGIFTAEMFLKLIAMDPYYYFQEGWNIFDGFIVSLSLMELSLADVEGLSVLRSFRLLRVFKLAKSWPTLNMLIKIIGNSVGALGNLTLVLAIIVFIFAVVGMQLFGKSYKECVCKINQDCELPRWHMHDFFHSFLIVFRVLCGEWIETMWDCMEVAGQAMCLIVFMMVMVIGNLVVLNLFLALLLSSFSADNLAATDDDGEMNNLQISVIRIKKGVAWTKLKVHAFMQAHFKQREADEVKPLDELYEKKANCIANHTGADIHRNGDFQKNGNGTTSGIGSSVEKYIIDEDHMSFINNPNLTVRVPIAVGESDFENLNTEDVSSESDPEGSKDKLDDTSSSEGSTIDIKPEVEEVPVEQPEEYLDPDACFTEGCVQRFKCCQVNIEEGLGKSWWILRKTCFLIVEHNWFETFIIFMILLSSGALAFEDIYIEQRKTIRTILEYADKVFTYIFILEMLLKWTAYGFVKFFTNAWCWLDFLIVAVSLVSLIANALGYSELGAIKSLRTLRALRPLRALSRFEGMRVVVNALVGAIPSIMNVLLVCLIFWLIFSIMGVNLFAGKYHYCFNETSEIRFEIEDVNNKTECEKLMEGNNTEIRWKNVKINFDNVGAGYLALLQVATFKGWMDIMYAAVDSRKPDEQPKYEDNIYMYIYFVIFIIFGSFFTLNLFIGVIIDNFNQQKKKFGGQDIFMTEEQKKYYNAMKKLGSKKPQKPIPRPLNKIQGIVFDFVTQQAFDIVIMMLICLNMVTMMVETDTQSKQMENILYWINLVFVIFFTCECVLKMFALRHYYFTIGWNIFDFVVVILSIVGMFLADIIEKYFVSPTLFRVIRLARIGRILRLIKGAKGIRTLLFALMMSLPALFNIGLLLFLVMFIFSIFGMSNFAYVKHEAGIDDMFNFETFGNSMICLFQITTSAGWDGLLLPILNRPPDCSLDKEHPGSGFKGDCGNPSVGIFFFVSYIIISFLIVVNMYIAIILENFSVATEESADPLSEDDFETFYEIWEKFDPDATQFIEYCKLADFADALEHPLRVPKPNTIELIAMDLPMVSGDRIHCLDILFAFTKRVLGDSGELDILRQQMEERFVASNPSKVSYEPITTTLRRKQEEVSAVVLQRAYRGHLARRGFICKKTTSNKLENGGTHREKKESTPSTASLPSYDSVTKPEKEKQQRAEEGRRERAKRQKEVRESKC
# Procedure, shortened: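 Split-luciferase complementation in HEK293 cells expressing Cluc-FGF14 and CD4-Nav1.6-Nluc. Five-point dose response at 1, 10, 25, 50 and 100 μM.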
# HEK293 = assay: Cytotoxicity against HEK293 cells assessed as reduction in cell viability at 50 uM by LDH release assay; conditions: human, hek293, 50 µM
# Procedure, shortened: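 LDH release cytotoxicity assay in HEK293 cells, compounds given at 50 μM final. Read-out is % cytotoxicity. Data are mean ± S.E.M.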
# [3] = biological target: T1, Fibroblast growth factor 14/SCN8A (Homo sapiens); assay: Modulation of Cluc-FGF14 (unknown origin)/CD4-Nav1.6-Nluc (unknown origin) protein-protein interaction using FGF14/NAV1.6 using HEK293 cells expressing FGF14/Nav1.6 assessed as luminescent response at 50 uM by split luciferase complementation assay relative to control
# Procedure, shortened: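 Split-luciferase complementation in HEK293 cells co-transfected with Cluc-FGF14 and CD4-Nav1.6-Nluc plasmids. Compounds in DMSO, diluted in medium to 50 μM final, 0.5% DMSO. Luminescence reported as % maximal vs 0.5% DMSO vehicle.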
# [4] = biological target: Sodium channel protein type 8 subunit alpha (Homo sapiens) (UniProt Q9UQD0); assay: Inhibition of Nav1.6 (unknown origin) expressed in HEK293 cells assessed as activation constant at 10 uM after 1 hr at -70 mV holding potential by whole cell patch clamp method (reference value: 3.4 +/- 0.2 mV)
# Sequence of Sodium channel protein type 8 subunit alpha (Homo sapiens) (Q9UQD0 whole entry, looked up): as above
# [5] = biological target: Sodium channel protein type 8 subunit alpha (Homo sapiens) (UniProt Q9UQD0); assay: Inhibition of Nav1.6 (unknown origin) expressed in HEK293 cells assessed as V1/2 of steady-state of inactivation at 10 uM after 1 hr at -70 mV holding potential by whole cell patch clamp method (reference value: […])
# [6] = biological target: Sodium channel protein type 8 subunit alpha (Homo sapiens) (UniProt Q9UQD0); assay: Inhibition of Nav1.6 (unknown origin) expressed in HEK293 cells assessed as inactivation time constant at 10 uM after 1 hr at -70 mV holding potential by whole cell patch clamp method (reference value: 2.04 +/- 0.3 milliseconds)
Structure (SMILES),Activity [1],inhibition [2],Activity (HEK293),Activity [3],Kact [4],V1/2 [5],TIME [6]
CC(=O)N1CCC[C@H]1C(=O)N[C@@H](CC(C)C)C(=O)N[C@@H](CCCCNC(=O)OC(C)(C)C)C(N)=O (Ac-Pro-Leu-Lys(Boc)-NH2),inactive,,,,,,
CC(C)C[C@H](NC(=O)[C@H](Cc1ccccc1)NC(=O)c1ccccc1)C(=O)N1CCC[C@H]1C(=O)N[C@@H](CCCCNC(=O)OC(C)(C)C)C(N)=O (Bz-FLPK(Boc)-NH2),inactive,Dose-dependent effect,Non-Toxic,,,,
CC(C)C[C@H](N)C(=O)N1CCC[C@H]1C(=O)N[C@@H](CCCCN)C(N)=O (H-Leu-Pro-Lys-NH2),inactive,,Non-Toxic,142%,,,
CC(C)C[C@H](NC(=O)[C@H](Cc1ccccc1)NC(=O)OCc1ccccc1)C(=O)N1CCC[C@H]1C(=O)N[C@@H](CCCCNC(=O)OC(C)(C)C)C(N)=O (Cbz-FLPK(Boc)-NH2),inactive,,,,,,
COC(=O)[C@H](CCCCNC(=O)OCC1c2ccccc2-c2ccccc21)NC(=O)[C@@H]1CCCN1C(=O)[C@H](CC(C)C)NC(=O)[C@H](Cc1ccccc1)NC(C)=O (Ac-FLPK(Fmoc)-OMe),inactive,Dose-dependent effect,Non-Toxic,,3.9 mV,-57.7 mV,5.69e-07 h
COC(=O)[C@H](CCCCNC(=O)OCC1c2ccccc2-c2ccccc21)NC(=O)[C@@H]1CCCN1C(=O)[C@H](CC(C)C)NC(=O)[C@@H](N)Cc1ccccc1 (H-FLPK(Fmoc)-OMe),inactive,,,124%,,,
